According to ChEMBL document CHEMBL2401724, “Synthesis and structure--activity relationships of N²-alkylated quaternary β-carbolines as novel antitumor agents” (Eur J Med Chem, 2013):

Assays:
SK-OV-3 = experiment: Cytotoxicity against human SKOV3 cells by MTT assay; format: functional, cell-based
Procedure, shortened: (§1)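 Cell lines were cultured in 96-well microtitre plates at 37 °C in humidified 5% CO₂. Compounds were dissolved in DMSO, at ≤2% (v/v) final in the growth medium. Viability was read by MTT staining, expressed relative to untreated cells.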

769-P = experiment: Cytotoxicity against human 769-P cells by MTT assay; format: functional, cell-based; procedure, shortened: as §1
[1] = Cytotoxicity against human ECA109 cells by MTT assay; format: functional, cell-based; settings: ECa-109; procedure, shortened: as §1
[2] = Antitumor activity against mouse Sarcoma 180 cells allografted in mouse assessed as tumor growth inhibition at 2.5 mg/kg, ip qd administered for 7 days measured after 21 days relative to control; format: functional; settings: Sarcoma-180, ip, route intraperitoneal, read-out: TGI
Procedure, shortened: (§2)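 Tumour cells (S180 sarcoma or Lewis lung) were first grown in mice for 7 days, then harvested. Viable cells (2 × 10⁶/mouse) were injected s.c. into the armpit. Groups of 10 female mice received the compound i.p. once daily for 7 consecutive days, starting 24 h after inoculation. Cyclophosphamide 30 mg/kg served as positive control and vehicle as negative control. Body weights were taken every 3 days. Mice were killed on day 21 post-inoculation, and tumours were excised and weighed to calculate the inhibition rate versus control.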

BGC-823 = experiment: Cytotoxicity against human BGC823 cells by MTT assay; format: functional, cell-based; procedure, shortened: as §1
CWR22R = experiment: Cytotoxicity against human 22Rv1 cells by MTT assay; format: functional, cell-based; procedure, shortened: as §1
MCF7 = experiment: Cytotoxicity against human MCF7 cells by MTT assay; format: functional, cell-based; procedure, shortened: as §1
HepG2 = experiment: Cytotoxicity against human HepG2 cells by MTT assay; format: functional, cell-based; procedure, shortened: as §1
[3] = Cytotoxicity against mouse LLC cells by MTT assay; format: functional, cell-based; settings: Lewis lung carcinoma; procedure, shortened: as §1
A-375 = experiment: Cytotoxicity against human A375 cells by MTT assay; format: functional, cell-based; procedure, shortened: as §1
[4] = Acute toxicity in ip dosed C57BL/6 mouse after 14 days; format: organism-based; settings: in vivo
Procedure, shortened: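 C57BL/6 mice (9–12 weeks, 18–22 g), single i.p. dose; watched continuously for 2 h, intermittently over 24 h, then occasionally to day 14 for behaviour, deaths and delayed effects. Survivors killed at day 14; heart, liver, kidneys inspected macroscopically, early deaths also examined. LD50 derived graphically.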

HT-29 = experiment: Cytotoxicity against human HT-29 cells by MTT assay; format: functional, cell-based; procedure, shortened: as §1
[5] = Antitumor activity against mouse Sarcoma 180 cells allografted in mouse assessed as tumor growth inhibition at 6 mg/kg, ip qd administered for 7 days measured after 21 days relative to control; format: functional; settings: Sarcoma-180, ip, route intraperitoneal, read-out: TGI; procedure, shortened: as §2
[6] = Antitumor activity against mouse Sarcoma 180 cells allografted in mouse assessed as tumor growth inhibition at 0.5 mg/kg, ip qd administered for 7 days measured after 21 days relative to control; format: functional; settings: Sarcoma-180, ip, route intraperitoneal, read-out: TGI; procedure, shortened: as §2
[7] = system: Lewis lung carcinoma cell line; experiment: Antitumor activity against mouse LLC cells allografted in mouse assessed as tumor growth inhibition at 0.5 mg/kg, ip qd administered for 7 days measured after 21 days relative to control; format: functional; settings: route intraperitoneal, read-out: TGI; procedure, shortened: as §2
[8] = system: Lewis lung carcinoma cell line; experiment: Antitumor activity against mouse LLC cells allografted in mouse assessed as tumor growth inhibition at 1.25 mg/kg, ip qd administered for 7 days measured after 21 days relative to control; format: functional; settings: route intraperitoneal, read-out: TGI; procedure, shortened: as §2
[9] = Antitumor activity against mouse Sarcoma 180 cells allografted in mouse assessed as tumor growth inhibition at 1.25 mg/kg, ip qd administered for 7 days measured after 21 days relative to control; format: functional; settings: Sarcoma-180, ip, route intraperitoneal, read-out: TGI; procedure, shortened: as §2
[10] = system: Lewis lung carcinoma cell line; experiment: Antitumor activity against mouse LLC cells allografted in mouse assessed as tumor growth inhibition at 4 mg/kg, ip qd administered for 7 days measured after 21 days relative to control; format: functional; settings: route intraperitoneal, read-out: TGI; procedure, shortened: as §2
LoVo = experiment: Cytotoxicity against human LoVo cells; format: functional, cell-based
[11] = Antitumor activity against mouse Sarcoma 180 cells allografted in mouse assessed as tumor growth inhibition at 4 mg/kg, ip qd administered for 7 days measured after 21 days relative to control; format: functional; settings: Sarcoma-180, ip, route intraperitoneal, read-out: TGI; procedure, shortened: as §2
[12] = system: Lewis lung carcinoma cell line; experiment: Antitumor activity against mouse LLC cells allografted in mouse assessed as tumor growth inhibition at 1.75 mg/kg, ip qd administered for 7 days measured after 21 days relative to control; format: functional; settings: route intraperitoneal, read-out: TGI; procedure, shortened: as §2
[13] = Antitumor activity against mouse Sarcoma 180 cells allografted in mouse assessed as tumor growth inhibition at 1.75 mg/kg, ip qd administered for 7 days measured after 21 days relative to control; format: functional; settings: Sarcoma-180, ip, route intraperitoneal, read-out: TGI; procedure, shortened: as §2

Row | Structure (SMILES) | IC50 (SK-OV-3) | IC50 (769-P) | IC50 [1] | IC50 (BGC-823) | IC50 (CWR22R) | IC50 (MCF7) | IC50 (HepG2) | IC50 [3] | IC50 (A-375) | LD50 at 336 h [4] | IC50 (HT-29) | also measured
1 | Fc1ccc(C[n+]2ccc3c4ccccc4n(CCCc4ccccc4)c3c2)cc1.[Cl-] | 12.2 µM | 14.3 µM | 5.3 µM | 8.1 µM | 4.3 µM | 9.7 µM | 10.4 µM | 8.1 µM | 10.4 µM | 12.5 mg/kg | 9.1 µM | inhibition in vivo at 2.5 mg/kg [2]: 51.5%
2 | Clc1cccc(C[n+]2ccc3c4ccccc4n(CCCc4ccccc4)c3c2)c1.[Br-] | 13.8 µM | 21.9 µM | 7.9 µM | 9.8 µM | 9.7 µM | 14.3 µM | 19 µM | 6.5 µM | 24.6 µM | 30 mg/kg | 16.5 µM | inhibition in vivo at 6 mg/kg [5]: 43.5%
3 | Cc1c2c(cc[n+]1Cc1ccccc1)c1ccccc1n2CCCc1ccccc1.[Br-] | 7.6 µM | 5.3 µM | 6.8 µM | 6.9 µM | 1.8 µM | 7 µM | 5.8 µM | < 2 µM | 8.5 µM | 2.5 mg/kg | 14.6 µM | inhibition in vivo at 0.5 mg/kg [6]: 51%; inhibition in vivo at 0.5 mg/kg [7]: 33.1%
4 | COc1ccc(-c2c3c(cc[n+]2Cc2ccccc2)c2ccccc2n3CCCc2ccccc2)cc1.[Br-] | 5.2 µM | < 2 µM | 12.3 µM | 3.2 µM | 1.8 µM | 2.2 µM | 3.3 µM | < 2 µM | < 2 µM | 6.25 mg/kg | 2.4 µM | inhibition in vivo at 1.25 mg/kg [8]: 23.9%; inhibition in vivo at 1.25 mg/kg [9]: 41.4%
5 | c1ccc(Cn2c3ccccc3c3cc[n+](Cc4ccccc4)cc32)cc1 | 16.9 µM | 8.7 µM | 32.7 µM | 38.7 µM | 5.7 µM | 18.7 µM | 34.6 µM | < 2 µM | 7.8 µM | – | 42.5 µM | inhibition in vivo at 4 mg/kg [10]: 48.5%; IC50 (LoVo): 20 µM; inhibition in vivo at 4 mg/kg [11]: 45.9%
6 | [Br-].c1ccc(CCCn2c3ccccc3c3cc[n+](Cc4ccccc4)cc32)cc1 | 4.4 µM | 4.9 µM | 11.7 µM | 8.5 µM | 3.2 µM | 14.4 µM | 7.9 µM | 3.9 µM | 8.7 µM | 8.9 mg/kg | 7.6 µM | inhibition in vivo at 1.75 mg/kg [12]: 59.2%; inhibition in vivo at 1.75 mg/kg [13]: 62.1%
